Assay [1] in a line: Selectivity for inhibition of human FXIa over bovine alpha-chymotrypsin.
The target of assay [2] is T1, Coagulation factor VII (Homo sapiens) (UniProt P08709).
T1 sequence (whole entry): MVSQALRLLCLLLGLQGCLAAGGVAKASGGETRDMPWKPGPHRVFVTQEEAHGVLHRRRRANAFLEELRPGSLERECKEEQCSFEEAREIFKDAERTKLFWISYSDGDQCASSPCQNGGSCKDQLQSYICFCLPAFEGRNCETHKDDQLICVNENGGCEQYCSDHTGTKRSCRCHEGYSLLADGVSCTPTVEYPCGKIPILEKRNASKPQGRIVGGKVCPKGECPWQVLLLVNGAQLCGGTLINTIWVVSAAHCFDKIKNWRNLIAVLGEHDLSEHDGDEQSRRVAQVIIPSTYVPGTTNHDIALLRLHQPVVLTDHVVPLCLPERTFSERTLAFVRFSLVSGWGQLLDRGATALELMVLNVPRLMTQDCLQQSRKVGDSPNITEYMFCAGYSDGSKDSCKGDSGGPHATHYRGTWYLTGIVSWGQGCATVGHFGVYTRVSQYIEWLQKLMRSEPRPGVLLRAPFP
Kind of assay: Inhibition of FVIIa (unknown origin) at 500 uM by chromogenic substrate hydrolysis assay.

Assay [3] concerns the target T2, Coagulation factor XI (Homo sapiens, UniProt P03951). Kind of assay: Inhibition of human FXIa using S-2366 as chromogenic substrate preincubated with enzyme for 10 mins followed by substrate addition by spectrophotometric analysis relative to control. Also on record: concentration or dose not given beside the values. Put shortly: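 hFXIa (0.765 nM final) preincubated with inhibitor or reference solution for 10 min at 37 °C in pH 7.4 buffer (50 mM Tris-HCl, 150 mM NaCl, 0.1% PEG8000, 0.02% Tween80). S-2366 (345 μM final) then added, and residual activity read on a microplate reader.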

For assay [4], the species on record is Homo sapiens. Kind of assay: Selectivity for inhibition of human FXIa over FVIIa (unknown origin).
The species named for another assay is Bos taurus. Kind of assay: Inhibition of bovine trypsin using S-2222 as chromogenic substrate at 500 uM by chromogenic substrate hydrolysis assay.
The target of assay [5] is Coagulation factor IX (Homo sapiens) (UniProt P00740). Put plainly: Inhibition of human FIXa at 500 uM by chromogenic substrate hydrolysis assay.
Sequence of Coagulation factor IX (Homo sapiens) (P00740 47-191 limits assumed): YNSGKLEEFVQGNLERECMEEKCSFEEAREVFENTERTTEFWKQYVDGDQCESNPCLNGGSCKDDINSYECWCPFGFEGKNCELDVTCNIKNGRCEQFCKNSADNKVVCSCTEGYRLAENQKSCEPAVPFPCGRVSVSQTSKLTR
Sequence of Coagulation factor IX (Homo sapiens) (P00740 227-461 limits assumed): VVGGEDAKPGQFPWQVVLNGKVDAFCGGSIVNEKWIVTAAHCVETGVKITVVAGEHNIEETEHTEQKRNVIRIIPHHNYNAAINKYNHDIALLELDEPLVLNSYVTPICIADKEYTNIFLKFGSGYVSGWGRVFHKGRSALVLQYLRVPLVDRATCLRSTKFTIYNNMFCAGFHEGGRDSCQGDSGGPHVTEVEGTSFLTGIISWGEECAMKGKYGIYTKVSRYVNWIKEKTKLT
The species named for assay [6] is Homo sapiens. Kind of assay: Selectivity for inhibition of human FXIa over human FIXa.
A short description of assay [7]: Selectivity for inhibition of human FXIa over bovine trypsin.
The species entered for assay [8] is Homo sapiens. Kind of assay: Selectivity for inhibition of human FXIa over Kallikrein in human plasma. In kind it is cell-free.
The species entered for assay [9] is Homo sapiens. Kind of assay: Selectivity for inhibition of human FXIa over human FXa.
In assay [10] the target is Coagulation factor X (Homo sapiens) (UniProt P00742). Put plainly: Inhibition of human FXa using methoxycarbonyl-D-cyclohexylglycyl-Gly-Arg-p-nitroanilide as substrate at 500 uM by chromogenic substrate hydrolysis assay.
Sequence of Coagulation factor X (Homo sapiens) (P00742 41-179 limits assumed): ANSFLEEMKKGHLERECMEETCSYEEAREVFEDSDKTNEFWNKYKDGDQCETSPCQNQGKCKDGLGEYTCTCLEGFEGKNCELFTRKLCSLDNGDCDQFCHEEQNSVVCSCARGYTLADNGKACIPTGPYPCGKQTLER
Sequence of Coagulation factor X (Homo sapiens) (P00742 235-488 limits assumed): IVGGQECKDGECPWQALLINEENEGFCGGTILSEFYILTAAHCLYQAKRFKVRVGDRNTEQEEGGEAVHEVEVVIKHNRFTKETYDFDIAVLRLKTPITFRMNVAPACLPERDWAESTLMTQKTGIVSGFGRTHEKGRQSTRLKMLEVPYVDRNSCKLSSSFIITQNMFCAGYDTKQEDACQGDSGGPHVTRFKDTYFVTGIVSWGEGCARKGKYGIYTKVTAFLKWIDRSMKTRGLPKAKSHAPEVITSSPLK
The species named for assay [11] is Homo sapiens. Put plainly: Selectivity for inhibition of human FXIa over human thrombin.
Assay [12] deals with Prothrombin (Homo sapiens) (UniProt P00734). Kind of assay: Inhibition of human thrombin at 500 uM by chromogenic substrate hydrolysis assay.
Assay [13] concerns the target Plasma kallikrein (Homo sapiens) (UniProt P03952). Kind of assay: Inhibition of Kallikrein in human plasma at 500 uM by chromogenic substrate hydrolysis assay. Type of assay: cell-free.
In assay [14] the target is T2, Coagulation factor XI. Put plainly: Inhibition of human FXIa using S-2366 as chromogenic substrate preincubated with enzyme for 10 mins followed by substrate addition by spectrophotometric analysis.
In assay [15] the target is Chymotrypsinogen A (Bos taurus) (UniProt P00766). Kind of assay: Inhibition of bovine alpha-chymotrypsin at 500 uM by chromogenic substrate hydrolysis assay.

The source made the active and inactive calls. The calls are words filed in the database; no cut-off is given here.

Sequence of Plasma kallikrein (Homo sapiens) (P03952 20-390 limits assumed): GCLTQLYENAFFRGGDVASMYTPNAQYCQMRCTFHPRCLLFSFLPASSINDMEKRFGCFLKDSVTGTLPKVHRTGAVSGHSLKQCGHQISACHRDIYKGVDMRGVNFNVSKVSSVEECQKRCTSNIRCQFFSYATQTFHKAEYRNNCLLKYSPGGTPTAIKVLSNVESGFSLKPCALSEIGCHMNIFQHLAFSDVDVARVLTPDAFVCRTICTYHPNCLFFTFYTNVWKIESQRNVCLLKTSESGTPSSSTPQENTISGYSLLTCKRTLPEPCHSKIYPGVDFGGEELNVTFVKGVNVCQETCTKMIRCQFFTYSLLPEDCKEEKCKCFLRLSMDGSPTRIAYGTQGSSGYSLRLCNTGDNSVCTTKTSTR
Sequence of Plasma kallikrein (Homo sapiens) (P03952 391-638 limits assumed): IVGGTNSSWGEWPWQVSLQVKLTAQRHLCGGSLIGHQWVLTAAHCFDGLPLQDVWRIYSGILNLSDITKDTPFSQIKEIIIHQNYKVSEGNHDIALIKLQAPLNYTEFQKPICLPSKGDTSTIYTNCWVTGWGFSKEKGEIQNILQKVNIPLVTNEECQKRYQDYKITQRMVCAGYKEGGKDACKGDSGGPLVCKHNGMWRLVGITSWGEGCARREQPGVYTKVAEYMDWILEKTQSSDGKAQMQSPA
T2 sequence (P03951 19-387 limits assumed): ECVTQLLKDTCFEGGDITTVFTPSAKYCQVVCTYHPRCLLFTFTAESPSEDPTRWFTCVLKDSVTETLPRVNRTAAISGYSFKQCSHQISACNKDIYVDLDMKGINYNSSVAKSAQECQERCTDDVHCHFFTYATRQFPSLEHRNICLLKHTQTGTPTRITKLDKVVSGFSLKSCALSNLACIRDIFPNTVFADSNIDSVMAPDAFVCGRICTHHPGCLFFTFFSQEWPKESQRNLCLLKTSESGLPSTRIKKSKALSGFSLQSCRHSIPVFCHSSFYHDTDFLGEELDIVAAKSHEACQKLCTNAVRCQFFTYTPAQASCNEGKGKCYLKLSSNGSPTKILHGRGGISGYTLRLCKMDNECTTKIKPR
T2 sequence (P03951 388-625 limits assumed): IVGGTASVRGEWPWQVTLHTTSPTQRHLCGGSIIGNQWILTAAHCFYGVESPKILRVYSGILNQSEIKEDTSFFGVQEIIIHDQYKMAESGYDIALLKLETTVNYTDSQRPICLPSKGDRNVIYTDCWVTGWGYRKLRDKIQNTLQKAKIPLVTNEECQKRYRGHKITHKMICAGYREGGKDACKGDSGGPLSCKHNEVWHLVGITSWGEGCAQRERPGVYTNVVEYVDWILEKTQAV

On to `O=c1c2ccccc2nc(-c2cccc(OS(=O)(=O)O)c2)n1CCOCCn1c(-c2cccc(OS(=O)(=O)O)c2)nc2ccccc2c1=O`, for which the Selectivity ratio (in assay [1]; in the assay filed under Homo sapiens [4]; in the assay listed under Homo sapiens [6]; in assay [7]; in the assay filed under Homo sapiens [8]; in the assay listed under Homo sapiens [9]) was greater than 63 each time. In addition, in the assay listed under Homo sapiens [11], the Selectivity ratio is greater than 63. Further, the inhibition result (in assay [2]; in the assay filed under Bos taurus; in assay [5]; in [10]; in assay [12]; in assay [13]) was “inactive” each time. The inhibition result in assay [15] was “inactive”. The inhibition at Coagulation factor XI [3] worked out at 94%. Also, the IC50 on Coagulation factor XI [14] turned out to be 401 µM.

Take `O=c1c2ccccc2nc(-c2ccc(OS(=O)(=O)O)cc2)n1CCCCCCCCn1cc(Cn2c(-c3ccc(OS(=O)(=O)O)cc3)nc3ccccc3c2=O)nn1`: the Selectivity ratio (in assay [1]; in the assay filed under Homo sapiens [4]; in the assay filed under Homo sapiens [6]; in assay [7]; in the assay listed under Homo sapiens [8]; in the assay listed under Homo sapiens [9]) was greater than 63 throughout. In addition, in the assay listed under Homo sapiens [11], the Selectivity ratio was greater than 63. The inhibition entry (in assay [2]; in the assay listed under Bos taurus; in assay [5]; in assay [10]; in assay [12]; in assay [13]) was “inactive” each time. Moreover, in assay [15], the inhibition result was “inactive”. The inhibition against Coagulation factor XI [3] is 100%. The IC50 on Coagulation factor XI [14] amounted to 39 µM.

Regarding `COc1ccc2nc(-c3ccc(OS(=O)(=O)O)cc3)n(CCCCCCn3c(-c4ccc(OS(=O)(=O)O)cc4)nc4ccc(OC)cc4c3=O)c(=O)c2c1`, the Selectivity ratio (in assay [1]; in the assay filed under Homo sapiens [4]; in the assay listed under Homo sapiens [6]; in assay [7]; in the assay filed under Homo sapiens [8]; in the assay filed under Homo sapiens [9]) was greater than 63 in each case. The Selectivity ratio in the assay listed under Homo sapiens [11] is greater than 63. Moreover, the inhibition result (in assay [2]; in the assay listed under Bos taurus; in assay [5]; in assay [10]; in assay [12]; in [13]) was “inactive” each time. Further, in assay [15], the inhibition result is “inactive”. Besides, on Coagulation factor XI [3], the inhibition came out at 95%. The same compound registered an IC50 at Coagulation factor XI [14] of 35 µM.

With `O=c1c2ccccc2nc(-c2ccc(OS(=O)(=O)O)cc2)n1CCCCCCCCCCn1cc(Cn2c(-c3ccc(OS(=O)(=O)O)cc3)nc3ccccc3c2=O)nn1`, the Selectivity ratio (in assay [1]; in the assay listed under Homo sapiens [4]; in the assay listed under Homo sapiens [6]; in assay [7]; in the assay filed under Homo sapiens [8]; in the assay listed under Homo sapiens [9]) was greater than 63 in each case. In the assay listed under Homo sapiens [11], the Selectivity ratio was greater than 63. In addition, the inhibition result (in [2]; in the assay listed under Bos taurus; in assay [5]; in assay [10]; in assay [12]; in [13]) was “inactive” in each case. Moreover, the inhibition entry in [15] is “inactive”. Moreover, the inhibition against Coagulation factor XI [3] came out at 112%. In addition, 22 µM corresponded to half-maximal inhibition against Coagulation factor XI [14] (IC50).

As for `O=c1c2ccccc2nc(-c2cccc(OS(=O)(=O)O)c2)n1Cc1ccccc1Cn1c(-c2cccc(OS(=O)(=O)O)c2)nc2ccccc2c1=O`, the Selectivity ratio (in assay [1]; in the assay listed under Homo sapiens [4]; in the assay listed under Homo sapiens [6]; in assay [7]; in the assay filed under Homo sapiens [8]; in the assay filed under Homo sapiens [9]) was greater than 63 in each case. Besides, the Selectivity ratio in the assay filed under Homo sapiens [11] was greater than 63. Besides, the inhibition result (in [2]; in the assay filed under Bos taurus; in [5]; in assay [10]; in [12]; in assay [13]) was “inactive” each time. Further, in [15], the inhibition entry was “inactive”. The inhibition at Coagulation factor XI [3] turned out to be 93%. This compound showed an IC50 at Coagulation factor XI [14] of 94 µM.

As to `O=c1c2ccccc2nc(-c2cccc(OS(=O)(=O)O)c2)n1CCCCCCn1c(-c2cccc(OS(=O)(=O)O)c2)nc2ccccc2c1=O`, the Selectivity ratio (in [1]; in the assay listed under Homo sapiens [4]; in the assay listed under Homo sapiens [6]; in [7]; in the assay listed under Homo sapiens [8]; in the assay filed under Homo sapiens [9]) was greater than 63 each time. Further, the Selectivity ratio in the assay filed under Homo sapiens [11] was greater than 63. The inhibition result (in assay [2]; in the assay listed under Bos taurus; in assay [5]; in assay [10]; in assay [12]; in [13]) was “inactive” throughout. The inhibition entry in assay [15] is “inactive”. For the same compound, the inhibition against Coagulation factor XI [3] was 96%. This compound registered an IC50 on Coagulation factor XI [14] of 53 µM.

For `O=c1c2ccccc2nc(-c2cccc(OS(=O)(=O)O)c2)n1C/C=C/Cn1c(-c2cccc(OS(=O)(=O)O)c2)nc2ccccc2c1=O`, the Selectivity ratio (in assay [1]; in the assay listed under Homo sapiens [4]; in the assay listed under Homo sapiens [6]; in assay [7]; in the assay listed under Homo sapiens [8]; in the assay listed under Homo sapiens [9]) was greater than 63 in each case. In addition, the Selectivity ratio in the assay filed under Homo sapiens [11] was greater than 63. In addition, the inhibition result (in [2]; in the assay filed under Bos taurus; in assay [5]; in assay [10]; in assay [12]; in [13]) was “inactive” each time. Further, the inhibition result in [15] is “inactive”. In addition, the inhibition on Coagulation factor XI [3] worked out at 96%. In addition, inhibition against Coagulation factor XI [14] was half-maximal at 415 µM (IC50).

On to `O=c1c2ccccc2nc(-c2ccc(OS(=O)(=O)O)cc2)n1CCCCCCCCCCCCn1cc(Cn2c(-c3ccc(OS(=O)(=O)O)cc3)nc3ccccc3c2=O)nn1`, for which the Selectivity ratio (in assay [1]; in the assay listed under Homo sapiens [4]; in the assay listed under Homo sapiens [6]; in assay [7]; in the assay filed under Homo sapiens [8]; in the assay filed under Homo sapiens [9]) was greater than 63 each time. Besides, the Selectivity ratio in the assay listed under Homo sapiens [11] was greater than 63. In addition, the inhibition entry (in assay [2]; in the assay filed under Bos taurus; in [5]; in assay [10]; in assay [12]; in assay [13]) was “inactive” each time. The inhibition entry in assay [15] was “inactive”. In addition, at Coagulation factor XI [3], the inhibition was 112%. The IC50 against Coagulation factor XI [14] was determined as 35 µM.

As for `O=c1c2ccccc2nc(-c2ccc(OS(=O)(=O)O)cc2)n1CCCCCCCCCCCn1cc(Cn2c(-c3ccc(OS(=O)(=O)O)cc3)nc3ccccc3c2=O)nn1`, the Selectivity ratio (in assay [1]; in the assay listed under Homo sapiens [4]; in the assay listed under Homo sapiens [6]; in [7]; in the assay filed under Homo sapiens [8]; in the assay filed under Homo sapiens [9]) was greater than 63 throughout. Also, in the assay filed under Homo sapiens [11], the Selectivity ratio is greater than 63. Besides, the inhibition result (in assay [2]; in the assay listed under Bos taurus; in assay [5]; in assay [10]; in assay [12]; in assay [13]) was “inactive” in each case. Further, the inhibition entry in assay [15] is “inactive”. Besides, the inhibition on Coagulation factor XI [3] came out at 98%. Besides, the midpoint of inhibition against Coagulation factor XI [14], the IC50, lay at 30 µM.

These data come from ChEMBL document CHEMBL5244263, “Studies on fragment-based design of allosteric inhibitors of human factor XIa” (Bioorg Med Chem, 2020).
